Converted amounts (≈) assume the structure as drawn. Marks after values point to notes of the source that are not given here. Non-standard residues stand in square brackets, D forms with d. Residues, ends and D or L forms follow the SMILES beside them.
Legend:
HER2 [1] = assay: Western blot of HER2 tyrosine phosphorylation in NCI-H838 cells; type: cell-based, human; conditions: for effect on HER2 transactivation caused by ET-1: NSCLC cells, concentration not given; for effect on HER2 transactivation caused by ET-1 / effect on basal P-HER2 or HER2: data not shown; for effect on increase in HER2 phosphorylation caused by 100 nM ET-1: 10 μM inhibitor, 2 min ET-1; for effect on basal P-HER2 or HER2: inhibitor alone
NCI-H838 cells [2] = assay: Clonogenic assay, NCI-H838 cells; type: cell-based, human; conditions: gefitinib 1 ug/ml; for reduction of colony number: absence of exogenous ET-1, BQ123 1 μM; for Colony number: in the presence of ET-1 10 nM, BQ123/BQ788 1000 nM, 2 weeks
NCI-H838 cells [3] = assay: MTT proliferation assay, NCI-H838 cells; type: cell-based; conditions: Homo sapiens, NCI-H838, 48 h, read-out: IC50, proliferation
A549 cells = assay: MTT proliferation assay, A549 cells; type: cell-based; conditions: Homo sapiens, A549, 48 h, read-out: IC50, proliferation
EGFR [4] = assay: Western blot of EGFR tyrosine phosphorylation in NCI-H838 cells; type: cell-based, human; conditions: for effect on EGFR transactivation caused by ET-1: NSCLC cells, concentration not given; for effect on EGFR transactivation caused by ET-1 / effect on basal P-EGFR, EGFR: data not shown; for effect on increase in EGFR phosphorylation caused by 100 nM ET-1: 10 μM inhibitor, 2 min ET-1; for effect on basal P-EGFR, EGFR: inhibitor alone
NCI-H727 cells = assay: MTT proliferation assay, NCI-H727 cells; type: cell-based; conditions: Homo sapiens, NCI-H727, 48 h, read-out: IC50, proliferation
ETAR [5] = target: T1, ETAR (Homo sapiens, UniProt P25101); assay: 125I-ET-1 radioreceptor binding to NCI-H1975 cells
T1 sequence (P25101 21-427): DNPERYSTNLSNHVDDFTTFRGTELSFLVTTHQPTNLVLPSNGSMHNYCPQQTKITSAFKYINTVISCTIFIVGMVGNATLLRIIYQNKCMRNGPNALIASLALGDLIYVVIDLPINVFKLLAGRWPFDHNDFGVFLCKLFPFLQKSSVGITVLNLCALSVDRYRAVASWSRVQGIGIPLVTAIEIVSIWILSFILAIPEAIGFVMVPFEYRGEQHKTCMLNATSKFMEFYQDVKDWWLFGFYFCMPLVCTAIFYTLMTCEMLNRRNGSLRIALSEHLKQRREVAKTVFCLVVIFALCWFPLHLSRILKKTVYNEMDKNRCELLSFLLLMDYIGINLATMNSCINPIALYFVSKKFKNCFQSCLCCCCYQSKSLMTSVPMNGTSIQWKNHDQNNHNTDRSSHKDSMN

ETAR [6] = target: T1, ETAR; assay: 125I-ET-1 radioreceptor binding to NCI-H838 cells
[7] = test system: cytosolic Ca2+ in SC-A1 cells; conditions: cited from earlier work
[8] = test system: cytosolic Ca2+ in NCI-H1975 cells; assay: Cytosolic Ca2+ in Fura-2AM loaded NCI-H1975 cells; type: cell-based, human; conditions: for antagonism of the Ca2+ increase caused by 10 nM ET-1: 1000 nM antagonist; for effect on basal cytosolic Ca2+: 1000 nM antagonist alone
Method in brief: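 NCI-H1975 cells were detached with trypsin-EDTA and loaded with Fura-2AM in SIT medium (2.5 × 10^6 cells/ml) at 37°C for 30 min. Cells were spun at 1000 × g for 5 min, resuspended at 2.5 × 10^6/ml and placed in a stirred quartz cuvette at 37°C.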

[9] = test system: reactive oxygen species in NCI-H838 cells; assay: Reactive oxygen species in H2DCF labeled NCI-H838 cells; type: cell-based, human
Method in brief: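 NCI-H838 cells were plated at 30,000/well and cultured overnight. They were loaded with 10 µM H2DCF for 1 h and washed 3 times in serum-free SIT medium. Test compound (5 mM or 10 µM) was added 30 min before 10 µM H2O2. Fluorescence (ex 485, […]) was read 0.5 h after stimulus and expressed as relative fluorescence, mean ± S.D. of 8 determinations.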

HER2 [10] = assay: Western blot of HER2 tyrosine phosphorylation in NCI-H1975 cells; type: cell-based, human; conditions: 5 mM
Method in brief: (§1)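 Lysates (Tris pH 7.5, vanadate) were either immunoprecipitated with anti-phosphotyrosine antibody (400 µg protein) or loaded directly (20 µg) and probed with anti-PY1068-EGFR or anti-[…]-HER2. ECL bands were quantified by densitometry as mean % tyrosine phosphorylation.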

EGFR [11] = assay: Western blot of EGFR tyrosine phosphorylation in NCI-H1975 cells; type: cell-based, human; conditions: 5 mM
Method in brief: as §1

NSCLC patients [12] = conditions: plus paclitaxel-carboplatin; cited from earlier work
NSCLC patients [13] = conditions: zibotentan or zibotentan plus pemetrexed; cited from earlier work
[14] = addition alone (ET-1 100 nM, H2O2 10 μM, Tiron 5 mM, ZD4054 10 μM), 0.5 hr, None = 100
[15] = with H2O2 10 μM, Tiron or ZD4054 added 0.5 h before, read 0.5 hr after H2O2

COc1cc2ncnc(Nc3ccc(F)c(Cl)c3)c2cc1OCCCN1CCOCC1 [Gefitinib, gefitinib]
effect on HER2 transactivation caused by 100 nM ET-1 (HER2 [1]; 10 μg/ml): significantly reduced | reduction of colony number (NCI-H838 cells [2]): 50% | Colony number (NCI-H838 cells [2]): 32 ± 3 ^aa

CS(=O)(=O)CCNCc1ccc(-c2ccc3ncnc(Nc4ccc(OCc5cccc(F)c5)c(Cl)c4)c3c2)o1 [Lapatinib, lapatinib]
IC50 (NCI-H838 cells [3]): 1 µg/mL (≈ 1.72 µM) | effect on HER2 transactivation caused by ET-1 (HER2 [1]): inhibited | IC50 (A549 cells): 2 µg/mL (≈ 3.44 µM) | effect on EGFR transactivation caused by ET-1 (EGFR [4]): inhibited | IC50 (NCI-H727 cells): 0.5 µg/mL (≈ 0.86 µM) | IC50 (ETAR [5]): > 10000 nM | IC50 (ETAR [6]): > 10000 nM

CC(C)C[C@@H]1NC(=O)[C@@H](C(C)C)NC(=O)[C@@H]2CCCN2C(=O)[C@@H](CC(=O)O)NC(=O)[C@@H](Cc2c[nH]c3ccccc23)NC1=O [BQ123] (cyclo(L[dW][dD]P[dV]); ring closure inferred)
effect on HER2 tyrosine phosphorylation caused by 100 nM ET-1 (HER2 [1]; 0.1 μM antagonist): little effect | effect on HER2 tyrosine phosphorylation caused by 100 nM ET-1 (HER2 [1]; 1 μM or 10 μM antagonist): significantly reduced | effect on the Ca2+ increase caused by ET-1 [7]: reversed | antagonism of the Ca2+ increase caused by 10 nM ET-1 [8]: blocked | effect on basal cytosolic Ca2+ [8]: did not alter | effect on EGFR tyrosine phosphorylation caused by 100 nM ET-1 (EGFR [4]; 0.1 μM antagonist): little effect | effect on EGFR tyrosine phosphorylation caused by 100 nM ET-1 (EGFR [4]; 1 μM or 10 μM antagonist): significantly reduced | IC50 (ETAR [5]): 1.5 ± 0.03 nM | IC50 (ETAR [6]): 1 ± 0.2 nM | reduction of colony number (NCI-H838 cells [2]): 22% | Colony number (NCI-H838 cells [2]): 37 ± 2 ^a

CNC(=O)[C@H](Cc1c[nH]c2ccccc12)NC(=O)[C@@H](CC(=O)NO)CC(C)C [GM6001]
effect on increase in HER2 phosphorylation caused by 100 nM ET-1 (HER2 [1]): inhibited significantly | effect on basal P-HER2 or HER2 (HER2 [1]): no effect | effect on increase in EGFR phosphorylation caused by 100 nM ET-1 (EGFR [4]): inhibited significantly | effect on basal P-EGFR, EGFR (EGFR [4]): no effect

O=S(=O)(O)c1cc(O)c(O)c(S(=O)(=O)O)c1 [Tiron]
% Fluorescence intensity [9, 14]: 99 ± 7 ^aa^, ^bb % | % Fluorescence intensity [9, 15]: 171 ± 12 ^bb % | effect on basal P-HER2 or HER2 (HER2 [1]): no effect | effect on basal P-EGFR, EGFR (EGFR [4]): no effect | effect on increase in HER2 tyrosine phosphorylation caused by ET-1 (HER2 [10]): inhibited significantly | effect on increase in EGFR tyrosine phosphorylation caused by ET-1 (EGFR [11]): inhibited significantly

CCCC[C@@H](NC(=O)[C@@H](Cc1cn(C(=O)OC)c2ccccc12)NC(=O)[C@H](CC(C)(C)C)NC(=O)N1[C@H](C)CCC[C@@H]1C)C(=O)O [BQ788]
effect on HER2 transactivation caused by ET-1 (HER2 [1]): little effect | antagonism of the Ca2+ increase caused by 10 nM ET-1 [8]: did not antagonize | effect on basal cytosolic Ca2+ [8]: had no effect | effect on EGFR transactivation caused by ET-1 (EGFR [4]): little effect | IC50 (ETAR [5]): 25 ± 3 nM | IC50 (ETAR [6]): 20 ± 2 nM | Colony number (NCI-H838 cells [2]): 46 ± 4

CCCCN(CCCC)C(=O)CN1C[C@H](c2ccc3c(c2)OCO3)[C@@H](C(=O)O)[C@@H]1c1ccc(OC)cc1 [atrasentan]
tolerability (NSCLC patients [12]): well tolerated

OO [H2O2]
% Fluorescence intensity [9, 14]: 401 ± 37 ^aa %

COc1nc(C)cnc1NS(=O)(=O)c1cccnc1-c1ccc(-c2nnco2)cc1 [ZD4054, zibotentan]
IC50 (NCI-H838 cells [3]): 50 µg/mL (≈ 118 µM) | % Fluorescence intensity [9, 14]: 105 ± 6 ^aa^, ^bb % | % Fluorescence intensity [9, 15]: 351 ± 22 ^aa % | effect on HER2 transactivation caused by ET-1 (HER2 [1]): inhibited | IC50 (A549 cells): 45 µg/mL (≈ 106 µM) | effect on EGFR transactivation caused by ET-1 (EGFR [4]): inhibited | overall survival (NSCLC patients [13]): no differences

COc1ccc2c(c1)CC[C@@H]1[C@@H]2CC[C@]2(C)[C@@H](NCCCCCCN3C(=O)C=CC3=O)CC[C@@H]12 [U73122]
effect on the Ca2+ increase caused by ET-1 [7]: reversed

COC(=O)C1=C(C)NC(C)=C(C(=O)OC)C1c1ccccc1[N+](=O)[O-] [nifedipine]
effect on the Ca2+ increase caused by ET-1 [7]: reversed

CC(=O)N[C@@H](CS)C(=O)O [Nacetylcysteine]
effect on HER2 transactivation caused by ET-1 (HER2 [1]): inhibited | effect on EGFR transactivation caused by ET-1 (EGFR [4]): inhibited

CC(C)(C)n1nc(-c2ccc(Cl)cc2)c2c(N)ncnc21 [PP2]
effect on increase in HER2 phosphorylation caused by 100 nM ET-1 (HER2 [1]): inhibited significantly | effect on basal P-HER2 or HER2 (HER2 [1]): no effect | effect on increase in EGFR phosphorylation caused by 100 nM ET-1 (EGFR [4]): inhibited significantly | effect on basal P-EGFR, EGFR (EGFR [4]): no effect

Reference: article PMC5421360 (Peptides, 2017)
